In data set [1] the test system is Mus musculus. Description: In vivo binding affinity to GlyT1 in ddY mouse brain cortex at 33.3 kBq, iv after 30 mins in presence of SSR504734 2 mg/kg, iv administered 15 mins prior to compound administration relative to control. Particulars: tested as the 125I-labelled form. On the set-up: dose 2 mg/kg. The format is functional, organism-based. A digest of the protocol:
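Blocking study in male ddY mice (6 weeks, 30–35 g). The blocker (2 mg/kg in 30% DMSO/saline) was injected i.v. 15 min before about 33.3 kBq [125I]tracer i.v.; mice were killed at 30 or 60 min. Brains were divided into cortex, corpus callosum, hippocampus, thalamus, midbrain, medulla and cerebellum, weighed and gamma-counted as % dose/g. Values are mean ± SD, n = 5–6, compared to control by Kruskal–Wallis with Dunn's post-test.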

The subject of data set [2] is Mus musculus. As to the kind of experiment: In vivo binding affinity to GlyT1 in ddY mouse brain hippocampus at 33.3 kBq, iv after 60 mins in presence of SSR504734 2 mg/kg, iv administered 15 mins prior to compound administration relative to control. On the set-up: dose 2 mg/kg. Particulars: tested as the 125I-labelled form. It counts as functional, organism-based. In short, it runs like this: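 Male ddY mice (6 W, 30–35 g) were given [125I]5 (ca. 33.3 kBq, 0.1 mL) iv via tail vein. Blocker (2 mg/kg in 30% DMSO/saline) was given iv 15 min before the tracer. Mice were killed 30 or 60 min after injection and the brain regions were dissected and weighed. Gamma counting gave % dose/g, compared with control; n = 5–6.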

The test system of data set [3] is Mus musculus. Description: In vivo binding affinity to GlyT1 in ddY mouse brain medullary region at 200 kBq, iv after 60 mins by autoradiography relative to control. Particulars: Medulla of organ, tested as the 125I-labelled form. It counts as functional, organism-based. In short, it runs like this: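 Male ddY mice were injected iv with [125I]5 (200 kBq) and killed 60 min post-injection. For blocking, unlabeled blocker (2 mg/kg) was given iv 15 min before the tracer. Frozen brain sagittal sections (20 μm) were exposed to an imaging plate for 7 days. Regional radioactivity was read as PSL/mm² (n = 5) and compared with control by Kruskal–Wallis with Dunn's post-test.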

The test system of data set [4] is Mus musculus. Description: In vivo binding affinity to GlyT1 in ddY mouse brain hippocampus at 200 kBq, iv after 60 mins by autoradiography relative to control. It counts as functional, organism-based. As to conditions: tested as the 125I-labelled form. A digest of the protocol:
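Ex vivo autoradiography in mice given 200 kBq [125I]tracer i.v. and killed at 60 min. Brains were removed, frozen on dry ice and cut into 20 µm sagittal cryosections, which were exposed to an imaging plate for 7 days. Regional signal was quantified as PSL/mm² (n = 5) and compared to control by Kruskal–Wallis with Dunn's post-test.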

The target in data set [5] is T1, Sodium- and chloride-dependent glycine transporter 1 (Rattus norvegicus) (UniProt P28572).
T1 sequence (whole entry): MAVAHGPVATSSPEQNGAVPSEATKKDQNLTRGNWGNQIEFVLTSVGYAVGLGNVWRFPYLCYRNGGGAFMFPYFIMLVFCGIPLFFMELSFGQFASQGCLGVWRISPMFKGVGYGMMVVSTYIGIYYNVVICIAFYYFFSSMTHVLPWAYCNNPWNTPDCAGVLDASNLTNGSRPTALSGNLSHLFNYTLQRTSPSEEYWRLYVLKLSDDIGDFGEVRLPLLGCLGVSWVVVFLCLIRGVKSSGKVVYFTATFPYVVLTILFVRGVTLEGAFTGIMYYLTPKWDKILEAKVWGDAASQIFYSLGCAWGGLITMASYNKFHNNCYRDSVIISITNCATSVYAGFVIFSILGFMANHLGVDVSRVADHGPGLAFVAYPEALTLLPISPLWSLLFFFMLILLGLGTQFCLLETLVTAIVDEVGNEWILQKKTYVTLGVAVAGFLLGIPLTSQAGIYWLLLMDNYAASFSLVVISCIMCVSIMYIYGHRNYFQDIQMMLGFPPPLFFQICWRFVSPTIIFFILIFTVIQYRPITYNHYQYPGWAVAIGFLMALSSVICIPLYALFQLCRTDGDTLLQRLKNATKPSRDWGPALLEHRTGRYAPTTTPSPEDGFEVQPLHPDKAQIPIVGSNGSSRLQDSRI
Description: Binding affinity to GlyT1 in rat brain striatum at 0.03 to 0.04 nM preincubated for 20 mins in binding buffer before compound addition measured after 30 mins by autoradiography in presence of GlyT1 inhibitor N-Me-SSR504734 relative to control. It counts as tissue-based. Particulars: tested as the 125I-labelled form.

Data set [6] has as its target T1, Sodium- and chloride-dependent glycine transporter 1 (Rattus norvegicus). Description: Binding affinity to GlyT1 in rat brain midbrain at 0.03 to 0.04 nM preincubated for 20 mins in binding buffer before compound addition measured after 30 mins by autoradiography in presence of 0.01 mM GlyT1 inhibitor HPCP relative to control. The format is tissue-based. Particulars: tested as the 125I-labelled form. A digest of the protocol:
(§1)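 Rat brain sagittal sections (20 µm) preincubated 20 min at 25 °C in Tris-HCl buffer pH 7.5 (NaCl, KCl, MgCl2, CaCl2), then 30 min at 25 °C with [125I] tracer (100 kBq, 0.03–0.04 nM) plus competitor (10 µM; glycine 1 or 10 mM). Cold washes, imaging plate 3 days, ROI PSL minus background per mm². % control from ≥triplicate slices, three rats.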

Data set [7] shares this target. Description: Binding affinity to GlyT1 in rat brain midbrain at 0.03 to 0.04 nM preincubated for 20 mins in binding buffer before compound addition measured after 30 mins by autoradiography in presence of 0.01 mM GlyT1 inhibitor ALX5407 relative to control. It counts as tissue-based. As to conditions: tested as the 125I-labelled form. In short, it runs like this:
as §1

For data set [8], the system named is Kidney. As to the kind of experiment: Drug uptake in ddY mouse kidney at 11.1 kBq, iv after 60 min by gamma counting. Particulars: in vivo, 1 h. It counts as ADME, organism-based. A digest of the protocol:
(§2)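 Male ddY mice (6 weeks, 30–35 g) were given about 11.1 kBq of [125I]tracer in 0.1 mL i.v. via the tail vein. At each time point the animals were killed and organs dissected, weighed and gamma-counted. Uptake is expressed as % injected dose per gram of tissue, mean ± SD, n = 5–6.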

Data set [9] concerns Intestine. Description: Drug uptake in ddY mouse intestine at 11.1 kBq, iv after 60 min by gamma counting. As to conditions: in vivo, 1 h. It counts as ADME, organism-based. In short, it runs like this:
(§3)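 Male ddY mice (6 weeks, 30–35 g) received about 11.1 kBq [125I]tracer in 0.1 mL i.v. via tail vein. Killed at set times, organs dissected and weighed, radioactivity gamma counted. Reported as % injected dose/g tissue, mean ± SD, n = 5–6.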

For data set [10], the system named is Spleen. Description: Drug uptake in ddY mouse spleen at 11.1 kBq, iv after 15 min by gamma counting. It counts as ADME, organism-based. Particulars: in vivo. In short, it runs like this:
as §2

In data set [11] the test system is Spleen. Description: Drug uptake in ddY mouse spleen at 11.1 kBq, iv after 60 min by gamma counting. It counts as ADME, organism-based. Particulars: in vivo, 1 h. A digest of the protocol: as §2
The test system of data set [12] is Mus musculus. As to the kind of experiment: In vivo binding affinity to GlyT1 in ddY mouse brain medullary region at 33.3 kBq, iv after 60 mins in presence of nonradioactive compound 2 mg/kg, iv administered 15 mins prior to compound administration relative to control. The format is functional, Medulla of organ.
Data set [13] deals with Nucleic Acid. Description: Ratio of drug level in brain to blood in ddY mouse at 11.1 kBq, iv after 60 min by gamma counting. It counts as ADME, organism-based. Particulars: 1 h.
For data set [14], the system named is Stomach. Description: Drug uptake in ddY mouse stomach at 11.1 kBq, iv after 30 min by gamma counting. It counts as ADME, organism-based. As to conditions: in vivo, 0.5 h. In short, it runs like this: as §2
Data set [15] has as its system Brain. As to the kind of experiment: Drug uptake in ddY mouse brain at 11.1 kBq, iv after 15 min by gamma counting. The format is ADME, organism-based. Particulars: in vivo. A digest of the protocol: as §3
Data set [16] concerns Brain. Description: Drug uptake in ddY mouse brain at 11.1 kBq, iv after 60 min by gamma counting. As to conditions: in vivo, 1 h. It counts as ADME, organism-based. In short, it runs like this:
as §3

Active and inactive are the calls of the source. The calls are words filed in the database; no cut-off is given here.

`CN1CCCC[C@H]1[C@@H](NC(=O)c1cccc(C(F)(F)F)c1I)c1ccccc1`: the result in data set [1], in data set [2] and in [4] was inactive. Besides, the result in [3] was Active. In addition, the figures for the Activity in data set [5], in [6] and in data set [7] were 32.2%, 19.7% and 36.2%, respectively.

Consider `CN1CCCC[C@H]1[C@@H](NC(=O)c1cccc(C(F)(F)F)c1[125I])c1ccccc1`, for which the Drug uptake in data set [8] is 8.27 % ID/g; in data set [9] it was 9.59 % ID/g; in [10] it was 5.5 % ID/g; in data set [11], 5.86 % ID/g; in [14], 8.66 % ID/g; in data set [15] it was 1.68 % ID/g. The compound further yielded a Drug uptake in data set [16] of 1.85 % ID/g. Further, the Activity in [12] was determined as 52%. In addition, the Ratio in data set [13] is listed as 2.32.

These data come from ChEMBL document CHEMBL1938298, “Synthesis and characterization of [¹²⁵I]2-iodo N-[(S)-{(S)-1-methylpiperidin-2-yl}(phenyl)methyl]3-trifluoromethyl-benzamide as novel imaging probe for glycine transporter 1” (Bioorg Med Chem, 2011).
